The results in this text go back to ChEMBL document CHEMBL1152967, “Scalarane-based sesterterpenoid RCE-protease inhibitors isolated from the Indonesian marine sponge Carteriospongia foliascens” (J Nat Prod, 2009).

Converted amounts (≈) assume the structure as drawn.

One may read the IC50 as the midpoint of a concentration-inhibition curve. A low value points to higher potency.

The nature of test [1]: Cytotoxicity against human MDA468 cells harboring mutated PTEN and p53 after 3 days. The settings on record: MDA-MB-468, 72 h. It counts as functional, cell-based.
In the next test the test system is Caco-2. Nature of the test: Cytotoxicity against human Caco-2 cells harboring wild type Ras after 3 days. Type of test: functional, cell-based. The settings on record: Caco-2, 72 h.
A further test concerns LoVo. Nature of the test: Cytotoxicity against human LoVo cells harboring mutated K-Ras after 3 days. It counts as functional, cell-based. The settings on record: 72 h.
A further test deals with PC-3. Nature of the test: Cytotoxicity against human PC3 cells harboring mutated PTEN and p53 after 3 days. It counts as functional, cell-based. The settings on record: PC-3, 72 h.
The target in a further test is T1, CAAX prenyl protease 2 (Homo sapiens, UniProt Q9Y256).
T1 sequence (Q9Y256 whole entry): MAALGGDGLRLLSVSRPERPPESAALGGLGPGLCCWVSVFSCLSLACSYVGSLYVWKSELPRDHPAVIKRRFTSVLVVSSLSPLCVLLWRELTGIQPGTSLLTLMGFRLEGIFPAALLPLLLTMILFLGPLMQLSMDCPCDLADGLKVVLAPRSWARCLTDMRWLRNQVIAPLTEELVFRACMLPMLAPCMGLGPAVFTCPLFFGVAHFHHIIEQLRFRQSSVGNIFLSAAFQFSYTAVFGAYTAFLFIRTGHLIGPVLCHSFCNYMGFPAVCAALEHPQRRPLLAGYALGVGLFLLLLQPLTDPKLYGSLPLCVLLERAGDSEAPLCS
Nature of the test: Inhibition of human RCE1. The procedure, abridged:
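Substrate was a fluorescent-labeled peptide from the carboxy terminus of farnesylated K-Ras. Cleavage was analyzed by reversed-phase HPLC. IC50 is reported in µg/mL.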

For the compound `CCO[C@@H]1C[C@H]2[C@]3(C)CC[C@H]4[C@@](C)(CC)CCC[C@]4(C)[C@H]3C[C@H](OC(=O)CC(O)C(C)C)[C@]2(C)C2=C1C(C)(O)OC2=O` (stereo not given in full), the IC50 is 4.4 µg/mL (≈ 7.47 µM) in test [1]; 4.2 µg/mL (≈ 7.13 µM) in the test with Caco-2; 2.9 µg/mL (≈ 4.93 µM) in the test on LoVo; 3.2 µg/mL (≈ 5.43 µM) with PC-3; 7.31 µM at CAAX prenyl protease 2.

In the case of `CCC(O)CC(=O)O[C@H]1C[C@@H]2[C@@]3(C)CCC[C@](C)(CC)[C@@H]3CC[C@@]2(C)[C@@H]2C=CC3=C(C(=O)OC3(C)O)[C@@]12C` (stereo not given in full), the IC50 in test [1] is > 10 µg/mL; in the test on Caco-2, 6.2 µg/mL (≈ 11.7 µM); in the test with LoVo, 3.4 µg/mL (≈ 6.43 µM); with PC-3, 3.7 µg/mL (≈ 7 µM); against CAAX prenyl protease 2, 17 µM.

In the case of `CCC(O)CC(=O)O[C@H]1C[C@H]2[C@@](C)(CC[C@H]3[C@@](C)(CC)CCC[C@]23C)[C@@H]2C[C@@H](O)C(C(C)=O)=C[C@@]12C` (stereo not given in full), the IC50 in test [1] was > 10 µg/mL; in the test on Caco-2, > 10 µg/mL; with LoVo, > 10 µg/mL; in the test on PC-3, > 10 µg/mL; against CAAX prenyl protease 2, > 199 µM.

For the compound `CC[C@@]1(C)CCC[C@]2(C)[C@H]3C[C@H](OC(=O)CC(O)C(C)C)[C@]4(C)C=C(C(C)=O)[C@H](O)C[C@H]4[C@]3(C)CC[C@@H]12` (stereo not given in full), the IC50 in test [1] is 9.5 µg/mL (≈ 18.4 µM); in the test with Caco-2, 3.4 µg/mL (≈ 6.58 µM); with LoVo, 7.6 µg/mL (≈ 14.7 µM); with PC-3 it was 3.8 µg/mL (≈ 7.35 µM); against CAAX prenyl protease 2 it was 73.5 µM.
